Assay results reported in PMC6404779 (Nature medicine, 2018).

What was measured:
[1] = Tolerability in nude mice; type: in vivo; settings: doses up to 100mg/kg daily
BRAF knockout MEF cells = assay: p-MEK/p-ERK in RAF knockout MEF cells; type: cell-based, Mouse; settings: 1hr
Procedure, shortened: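 Wild-type control MEFs and ARAF, BRAF or CRAF knockout MEFs (from a conditional RAF knockout line) were exposed 1 hr to increasing test compound concentrations. Western blot measured p-MEK, MEK, p-ERK and ERK. p-MEK/MEK and p-ERK/ERK were quantified by densitometry, normalized to untreated cells and plotted as response curves (mean±s.d.). Cellular experiments were repeated at least three times.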

[2] = tested on: Class 3 BRAF mutant heterodimers; assay: RAF dimer immunoprecipitation in 293H cells; type: cell-based; settings: 1hr, increasing doses
[3] = tested on: Class 2 BRAF mutant homodimers; assay: RAF dimer immunoprecipitation in 293H cells; type: cell-based; settings: 1hr, increasing doses
[4] = tested on: WT RAF driven by either WT or mutant RAS (A549, SK-MEL-285, BEAS-2B and melanocytes); assay: ERK signaling in a panel of cell lines, 1 hour; type: cell-based
Procedure, shortened: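 Cells cultured as follows: SK-MEL-285 in RPMI with 10% FBS; BEAS-2B in BEBM medium; primary melanocytes in Dermal cell basal medium with melanocyte growth kit; A549 in DMEM with glutamine, antibiotics and 10% FBS. Pathway status read by Western blot for p-MEK1/2, p-ERK1/2, MEK1/2 and ERK1/2 (primary 1:1,000; HRP secondary 1:5,000). Cellular experiments repeated at least three times.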

[5] = tested on: A375 cells with overexpression of BRAF V600E; assay: A375 xenograft with doxycycline-induced BRAF V600E overexpression; type: in vivo, nude mice; settings: vemurafenib 75mg/kg BID, PLX8394 50mg/kg BID
Procedure, shortened: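 A375 cells carrying a retroviral tet-regulated BRAF V600E or NRAS Q61K construct (kept in 50 ug/ml hygromycin and 0.2 ug/ml puromycin). 5 million cells were injected s.c. into nude mice fed doxycycline food. At 100 mm3, mice stayed on doxycycline food and received vehicle, reference RAF inhibitor 75 mg/kg BID or test compound 50 mg/kg BID. Tumour size was tracked (n=5; mean±s.d.; two-tailed unpaired t-test).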

[6] = tested on: Class 1 (BRAF V600 mutants) monomers (A375, SK-MEL-239 and MDST-8); assay: ERK signaling in a panel of cell lines, 1 hour; type: cell-based
[7] = biological target: RAS-independent BRAF dimers (p61 BRAF) (Homo sapiens, UniProt P15056); assay: RAF dimer immunoprecipitation in 293H; type: cell-based; settings: read-out: IC50 for decrease of dimer levels, p61 BRAF; 1hr; IP/Western blot
Procedure, shortened: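 293H cells carried doxycycline-inducible NRAS Q61K introduced by retrovirus. They were transfected with Lipofectamine 2000 (DNA:reagent 1:3) to co-express V5- and FLAG-tagged full-length BRAF or p61 BRAF pairs. Cells were exposed to increasing test-compound doses for 1 hr, then lysed, and lysates were immunoprecipitated with anti-V5 agarose (1:200). Blots were probed with anti-V5 and anti-FLAG. Pulled-down FLAG and V5 proteins were quantified by densitometry and normalised to untreated cells.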

p61 WT BRAF dimers = assay: ERK signaling in SKBR3 cells ectopically expressing RAF proteins; type: cell-based; settings: 1hr
Procedure, shortened: (§1)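 SKBR3 cells (DMEM/F12 + 10% FBS) were transfected the day after seeding (Lipofectamine 2000, DNA:lipid 1:3) with plasmids for the indicated RAF proteins or empty pcDNA3. After 24 h, RAF-transfected cells got 1 uM lapatinib to suppress endogenous RAF activity; vector cells got DMSO. Test compound was then added at increasing doses for 1 hr. Protein expression and phosphorylation were read by Western blot; 3–4 independent repeats.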

p61 BRAF V600E dimers = assay: as above; type: cell-based; settings: 1hr
Procedure, shortened: as §1

[8] = tested on: RAF-null MEFs expressing BRAF; assay: ERK signaling in RAF-null MEFs expressing one RAF isoform; type: cell-based, Mouse; settings: 1hr
Procedure, shortened: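 RAF-less MEFs came from Araflox/lox;Braflox/lox;Craflox/lox;RERT ert/ert MEFs. Doxycycline-inducible wild-type ARAF, BRAF or CRAF was transduced retrovirally without 4-OHT and selected with puromycin/hygromycin. Cells were then infected with Adeno-Cre (MOI 100) and cultured in 1 uM 4-OHT plus 50 ng/ml doxycycline. GFP-positive cells were sorted after 2 weeks. Loss of endogenous RAF and induced expression were confirmed by genomic PCR and Western blot.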

[9] = tested on: HeLa cells (WT RAS and RAF) with BRAF overexpression; assay: ERK signaling in HeLa cells stably expressing RAF; type: cell-based; settings: 1hr

With `O=C(c1c(F)ccc(NS(=O)(=O)N2CC[C@@H](F)C2)c1F)c1c[nH]c2ncc(-c3cnc(C4CC4)nc3)cc12` [PLX8394] the tolerability [1] was “well tolerated”, the “effect on ERK signaling, BRAF knocked out” value (BRAF knockout MEF cells) was “induced ERK signaling” and the “disruption of Class 3 BRAF mutant heterodimers” value [2] was “disrupts”. For the same compound, the “disruption of Class 2 BRAF mutant homodimers” value [3] was “disrupts”, the “effect on ERK signaling in cells with WT RAF” value [4] was “almost no effect on ERK signaling or caused slight activation” and the “response of ERK signaling and tumor growth, BRAF V600E amplified” value [5] was “sensitive”. For the same compound, the “concentrations inhibiting ERK signaling driven by Class 1 monomers” value [6] was 30 to 100 nM, the IC50 [7] was 0.1 to 0.3 µM and the “doses required to inhibit p61 WT BRAF dimers” value (p61 WT BRAF dimers) was 300 to 1000 nM. For the same compound, the “doses required to inhibit p61 BRAF V600E dimers” value (p61 BRAF V600E dimers) was 100 to 300 nM, the “effect on ERK signaling, cells expressing only BRAF” value [8] was “inhibited” and the “effect on ERK signaling, BRAF overexpression” value [9] was “sensitized ERK signaling to inhibition”.
